Experimental data: ChEMBL document CHEMBL3784971, “Synthesis, characterization, antimicrobial and biofilm inhibitory studies of new esterquats” (Bioorg Med Chem Lett, 2016)
Converted amounts (≈) assume the structure as drawn. Blank lines part the entries; values can stand above or below the compound they belong to.

Columns and labels:
[1] = tested on: Candida albicans; experiment: Antimicrobial activity against Candida albicans MTCC 1637 assessed as growth inhibition after 24 hrs by agar well diffusion method; assay type: functional; conditions: MTCC 1637, 24 h
[2] = tested on: Candida albicans; experiment: Fungicidal activity against Candida albicans MTCC 227 after 24 hrs by serial dilution method; assay type: functional; conditions: MTCC 227, 24 h
[3] = tested on: Candida albicans; experiment: Fungicidal activity against Candida albicans MTCC 3958 after 24 hrs by serial dilution method; assay type: functional; conditions: MTCC 3958, 24 h
[4] = tested on: Raoultella planticola; experiment: Bactericidal activity against Klebsiella planticola MTCC 530 after 24 hrs by serial dilution method; assay type: functional; conditions: MTCC 530, 24 h
[5] = tested on: Escherichia coli; experiment: Antimicrobial activity against Escherichia coli MTCC 739 assessed as growth inhibition after 24 hrs by agar well diffusion method; assay type: functional; conditions: MTCC 739, 24 h
[6] = tested on: Bacillus subtilis; experiment: Bactericidal activity against Bacillus subtilis MTCC 121 after 24 hrs by serial dilution method; assay type: functional; conditions: MTCC 121, 24 h
[7] = tested on: Bacillus subtilis; experiment: Antimicrobial activity against Bacillus subtilis MTCC 121 assessed as growth inhibition after 24 hrs by agar well diffusion method; assay type: functional; conditions: MTCC 121, 24 h
[8] = tested on: Pichia kudriavzevii; experiment: Antimicrobial activity against Candida krusei MTCC 3020 assessed as growth inhibition after 24 hrs by agar well diffusion method; assay type: functional; conditions: MTCC 3020, 24 h
[9] = tested on: Micrococcus luteus; experiment: Antimicrobial activity against Micrococcus luteus MTCC 2470 assessed as growth inhibition after 24 hrs by agar well diffusion method; assay type: functional; conditions: MTCC 2470, 24 h
[10] = tested on: Candida parapsilosis; experiment: Fungicidal activity against Candida parapsilosis MTCC 1744 after 24 hrs by serial dilution method; assay type: functional; conditions: Lodderomyces parapsilosis, MTCC 1744, 24 h
[11] = tested on: Staphylococcus aureus; experiment: Bactericidal activity against Staphylococcus aureus MTCC 96 after 24 hrs by serial dilution method; assay type: functional; conditions: MTCC 96, 24 h
[12] = tested on: [Candida] aaseri; experiment: Fungicidal activity against Candida aaseri MTCC 1962 after 24 hrs by serial dilution method; assay type: functional; conditions: Yamadazyma aaseri, MTCC 1962, 24 h
[13] = tested on: Candida parapsilosis; experiment: Antimicrobial activity against Candida parapsilosis MTCC 1744 assessed as growth inhibition after 24 hrs by agar well diffusion method; assay type: functional; conditions: Lodderomyces parapsilosis, MTCC 1744, 24 h
[14] = tested on: Candida albicans; experiment: Fungicidal activity against Candida albicans MTCC 3017 after 24 hrs by serial dilution method; assay type: functional; conditions: MTCC 3017, 24 h
[15] = tested on: Candida albicans; experiment: Antimicrobial activity against Candida albicans MTCC 183 assessed as growth inhibition after 24 hrs by agar well diffusion method; assay type: functional; conditions: MTCC 183, 24 h
[16] = tested on: Micrococcus luteus; experiment: Bactericidal activity against Micrococcus luteus MTCC 2470 after 24 hrs by serial dilution method; assay type: functional; conditions: MTCC 2470, 24 h
[17] = tested on: Staphylococcus aureus; experiment: Antimicrobial activity against Staphylococcus aureus MTCC 96 assessed as growth inhibition after 24 hrs by agar well diffusion method; assay type: functional; conditions: MTCC 96, 24 h
[18] = tested on: Candida albicans; experiment: Antimicrobial activity against Candida albicans MTCC 227 assessed as growth inhibition after 24 hrs by agar well diffusion method; assay type: functional; conditions: MTCC 227, 24 h
[19] = tested on: Candida albicans; experiment: Antimicrobial activity against Candida albicans MTCC 3958 assessed as growth inhibition after 24 hrs by agar well diffusion method; assay type: functional; conditions: MTCC 3958, 24 h
[20] = tested on: Candida albicans; experiment: Fungicidal activity against Candida albicans MTCC 854 after 24 hrs by serial dilution method; assay type: functional; conditions: MTCC 854, 24 h
[21] = tested on: Escherichia coli; experiment: Bactericidal activity against Escherichia coli MTCC 739 after 24 hrs by serial dilution method; assay type: functional; conditions: MTCC 739, 24 h
[22] = tested on: Micrococcus luteus; experiment: Antibiofilm activity against Micrococcus luteus MTCC 2470 after 24 hrs by crystal violet staining based assay; assay type: functional, organism-based; conditions: MTCC 2470, 24 h
In short: (§1)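 Biofilm inhibition tested for amine esters and esterquats. IC50 values (µg/mL) are the mean of three determinations, with ciprofloxacin as reference.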

[23] = tested on: Candida albicans; experiment: Fungicidal activity against Candida albicans MTCC 3018 after 24 hrs by serial dilution method; assay type: functional; conditions: MTCC 3018, 24 h
[24] = tested on: Candida albicans; experiment: Fungicidal activity against Candida albicans MTCC 4748 after 24 hrs by serial dilution method; assay type: functional; conditions: MTCC 4748, 24 h
[25] = tested on: Staphylococcus aureus; experiment: Antimicrobial activity against Staphylococcus aureus MLS16 MTCC 2940 assessed as growth inhibition after 24 hrs by agar well diffusion method; assay type: functional; conditions: MLS16 MTCC 2940, 24 h
[26] = tested on: Bacillus subtilis; experiment: Antibiofilm activity against Bacillus subtilis MTCC 121 after 24 hrs by crystal violet staining based assay; assay type: functional, organism-based; conditions: MTCC 121, 24 h; in short: as §1
[27] = tested on: Candida albicans; experiment: Fungicidal activity against Candida albicans MTCC 7315 after 24 hrs by serial dilution method; assay type: functional; conditions: MTCC 7315, 24 h
[28] = tested on: Candida albicans; experiment: Antimicrobial activity against Candida albicans MTCC 7315 assessed as growth inhibition after 24 hrs by agar well diffusion method; assay type: functional; conditions: MTCC 7315, 24 h
[29] = tested on: Candida albicans; experiment: Antimicrobial activity against Candida albicans MTCC 4748 assessed as growth inhibition after 24 hrs by agar well diffusion method; assay type: functional; conditions: MTCC 4748, 24 h
[30] = tested on: Candida albicans; experiment: Antimicrobial activity against Candida albicans MTCC 3018 assessed as growth inhibition after 24 hrs by agar well diffusion method; assay type: functional; conditions: MTCC 3018, 24 h
[31] = tested on: Pichia sporocuriosa; experiment: Fungicidal activity against Issatchenkia hanoiensis MTCC 4755 after 24 hrs by serial dilution method; assay type: functional; conditions: MTCC 4755, 24 h
[32] = tested on: Staphylococcus aureus; experiment: Antibiofilm activity against Staphylococcus aureus MLS16 MTCC 2940 after 24 hrs by crystal violet staining based assay; assay type: functional, organism-based; conditions: MLS16 MTCC 2940, 24 h; in short: as §1
[33] = tested on: Candida albicans; experiment: Fungicidal activity against Candida albicans MTCC 1637 after 24 hrs by serial dilution method; assay type: functional; conditions: MTCC 1637, 24 h
[34] = tested on: Candida albicans; experiment: Antimicrobial activity against Candida albicans MTCC 854 assessed as growth inhibition after 24 hrs by agar well diffusion method; assay type: functional; conditions: MTCC 854, 24 h
[35] = tested on: [Candida] aaseri; experiment: Antimicrobial activity against Candida aaseri MTCC 1962 assessed as growth inhibition after 24 hrs by agar well diffusion method; assay type: functional; conditions: Yamadazyma aaseri, MTCC 1962, 24 h
[36] = tested on: Candida albicans; experiment: Fungicidal activity against Candida albicans MTCC 183 after 24 hrs by serial dilution method; assay type: functional; conditions: MTCC 183, 24 h
[37] = tested on: Pseudomonas aeruginosa; experiment: Antimicrobial activity against Pseudomonas aeruginosa MTCC 2453 assessed as growth inhibition after 24 hrs by agar well diffusion method; assay type: functional; conditions: MTCC 2453, 24 h
[38] = tested on: Candida albicans; experiment: Antimicrobial activity against Candida albicans MTCC 3017 assessed as growth inhibition after 24 hrs by agar well diffusion method; assay type: functional; conditions: MTCC 3017, 24 h
[39] = tested on: Nakaseomyces glabratus; experiment: Fungicidal activity against Candida glabrata MTCC 3019 after 24 hrs by serial dilution method; assay type: functional; conditions: MTCC 3019, 24 h
[40] = tested on: Pichia sporocuriosa; experiment: Antimicrobial activity against Issatchenkia hanoiensis MTCC 4755 assessed as growth inhibition after 24 hrs by agar well diffusion method; assay type: functional; conditions: MTCC 4755, 24 h
[41] = tested on: Staphylococcus aureus; experiment: Bactericidal activity against Staphylococcus aureus MLS16 MTCC 2940 after 24 hrs by serial dilution method; assay type: functional; conditions: MLS16 MTCC 2940, 24 h
[42] = tested on: Pichia kudriavzevii; experiment: Fungicidal activity against Candida krusei MTCC 3020 after 24 hrs by serial dilution method; assay type: functional; conditions: MTCC 3020, 24 h
[43] = tested on: Nakaseomyces glabratus; experiment: Antimicrobial activity against Candida glabrata MTCC 3019 assessed as growth inhibition after 24 hrs by agar well diffusion method; assay type: functional; conditions: MTCC 3019, 24 h
[44] = tested on: Staphylococcus aureus; experiment: Antibiofilm activity against Staphylococcus aureus MTCC 96 after 24 hrs by crystal violet staining based assay; assay type: functional, organism-based; conditions: MTCC 96, 24 h; in short: as §1
[45] = tested on: Raoultella planticola; experiment: Antimicrobial activity against Klebsiella planticola MTCC 530 assessed as growth inhibition after 24 hrs by agar well diffusion method; assay type: functional; conditions: MTCC 530, 24 h

- MIC [1]: 31.2 µg/mL
- MIC [5]: > 125 µg/mL
- MIC [7]: 7.8 µg/mL
- MIC [8]: 31.2 µg/mL
- MIC [9]: 7.8 µg/mL
- MIC [13]: 15.6 µg/mL
- MIC [15]: 15.6 µg/mL
- MIC [17]: 3.9 µg/mL
- MIC [18]: 15.6 µg/mL
- MIC [19]: 15.6 µg/mL
- IC50 [22]: 2.5 µg/mL
- MIC [25]: 3.9 µg/mL
- IC50 [26]: 4.4 µg/mL
- MIC [28]: 15.6 µg/mL
- MIC [29]: 15.6 µg/mL
- MIC [30]: 15.6 µg/mL
- IC50 [32]: 3.6 µg/mL
- MIC [34]: 31.2 µg/mL
- MIC [35]: 15.6 µg/mL
- MIC [37]: > 125 µg/mL
- MIC [38]: 15.6 µg/mL
- MIC [40]: 15.6 µg/mL
- MIC [43]: 31.2 µg/mL
- IC50 [44]: 2.5 µg/mL
Compound: COC(=O)CCCCCCCCCC[N+](C)(C1CCCCC1)C1CCCCC1.[Cl-]
- MFC [2]: 31.2 µg/mL
- MFC [3]: 31.2 µg/mL
- MBC [4]: > 125 µg/mL
- MBC [6]: 15.6 µg/mL
- MFC [10]: 62.5 µg/mL
- MBC [11]: 7.8 µg/mL
- MFC [12]: 31.2 µg/mL
- MFC [14]: 31.2 µg/mL
- MBC [16]: 7.8 µg/mL
- MFC [20]: 31.2 µg/mL
- MBC [21]: > 125 µg/mL
- MFC [23]: 62.5 µg/mL
- MFC [24]: 31.2 µg/mL
- MFC [27]: 31.2 µg/mL
- MFC [31]: 31.2 µg/mL
- MFC [33]: 31.2 µg/mL
- MFC [36]: 62.5 µg/mL
- MFC [39]: 62.5 µg/mL
- MBC [41]: 7.8 µg/mL
- MFC [42]: 62.5 µg/mL
- MIC [45]: > 125 µg/mL

- MIC [5]: > 125 µg/mL
- MIC [7]: > 125 µg/mL
- MIC [9]: 31.2 µg/mL (≈ 70.9 µM)
- MIC [17]: 15.6 µg/mL (≈ 35.5 µM)
- IC50 [22]: 17.2 µg/mL (≈ 39.1 µM)
- MIC [25]: 62.5 µg/mL (≈ 142 µM)
- MIC [37]: > 125 µg/mL
- MIC [38]: > 125 µg/mL
- IC50 [44]: 14.5 µg/mL (≈ 33 µM)
Compound: CCCCCCCCN(CCCCCCCC)CCCCCCCCCCC(=O)OC
- MBC [4]: > 125 µg/mL
- MBC [6]: > 125 µg/mL
- MBC [11]: 31.2 µg/mL (≈ 70.9 µM)
- MBC [16]: 62.5 µg/mL (≈ 142 µM)
- MBC [21]: > 125 µg/mL
- MBC [41]: > 125 µg/mL
- MIC [45]: > 125 µg/mL

- MIC [5]: > 125 µg/mL
- MIC [7]: > 125 µg/mL
- MIC [9]: > 125 µg/mL
- MIC [17]: > 125 µg/mL
- MIC [25]: > 125 µg/mL
- MIC [37]: > 125 µg/mL
- MIC [38]: > 125 µg/mL
Compound: CCCCCCCCCCCC[N+](C)(CCCCCCCCCCC(=O)OC)CCCCCCCCCCC(=O)OC.[Cl-]
- MBC [4]: > 125 µg/mL
- MBC [6]: > 125 µg/mL
- MBC [11]: > 125 µg/mL
- MBC [16]: > 125 µg/mL
- MBC [21]: > 125 µg/mL
- MBC [41]: > 125 µg/mL
- MIC [45]: > 125 µg/mL
